According to PubChem BioAssay:
Inconclusive results are not listed.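 The calls were made as follows, unless noted: active = viability increase at or above a cutoff of the median across tested compounds plus 3 SD (cut at about 8.5% in these data, passing the limit was not always enough); inconclusive = some gains above the cutoff, reason not given; inactive = the rest.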

Tests used:
[1] = OD615 S. cerevisiae growth inhibition, permissive medium, pilot counter-assay, permissive growth control for S. cerevisiae lifespan shortening project (AID 705;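 active = growth inhibition above 25% in both replicates, a cutoff set 3 SD above the mean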); conditions: OD615, 24 h, at 10 µM, hits give high values
Outline: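 System: S. cerevisiae with engineered DeaD lifespan system / Measured by: absorbance (optical density) at 615 nm / Read-out: reduction in yeast growth (OD615) / Times: 4 h cell pre-growth, 24 h exposure at 30 °C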

[2] = Restrictive medium S. cerevisiae growth inhibition, OD615, pilot screen of yeast lifespan reduction project, restrictive growth control (AID 706;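 active = growth inhibition above a set limit, 3 SD over mean compound inhibition, in both replicates, cut at about 43% in these data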;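 also: modified DeaD lifespan yeast strain shifted to restrictive glucose medium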); conditions: OD615, 48 h, at 10 µM, hits give high values
Outline: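 System: Engineered S. cerevisiae DeaD strain | Buffer or medium: Glucose-based CSMM-D restrictive medium | Schedule: 4 h pre-incubation, 48 h exposure at 30 °C | Technique: Optical density at 615 nm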

[3] = viability gain of MRP-1-high H69AR cells under doxorubicin, pilot screen, MRP-1 activator project, CellTiter-Glo, duplicate (AID 807); conditions: H69AR viability with doxorubicin, CellTiter-Glo luminescence; at 10 µM; hits give high values;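 also: compound pretreatment 18-22 h then 72 h combined with doxorubicin; 0% = doxorubicin alone and 100% = vehicle without doxorubicin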
[4] = growth suppression of beta-catenin knockout HCT116, pilot screen, human colon tumor cells (AID 823;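 active = cell viability at or below a set limit in both duplicate runs, the limit being the all-compound median minus 4 SD, cut at about 23% in these data, passing the limit was not always enough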;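 also: 0% = wells killed by 20 µM Hyamine and 100% = untreated DMSO cell wells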); conditions: CellTiter-Glo, 60 h, at 10 µM, hits give low values
[5] = growth suppression of PTEN-deleted HCT116, pilot screen, cell-based, HCT116 clonal line, CellTiter-Glo (AID 824;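 active = viability at or below 27.92% in each of two runs, the all-compound median minus 4 SD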;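 also: 0% = 20 µM Hyamine control and 100% = vehicle cell control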); conditions: 60 h, at 10 µM, hits give low values
[6] = inhibitors of the yeast RAM network, pilot screen, dse1pr::URA3 reporter, 5-FOA selection (AID 869;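 active = inhibition over a set limit, the all-compound mean plus 3 SD, in both replicate runs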;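 also: 0% = DMSO wells with no growth and 100% = 10 µM 1-NA-PP1 with full growth; RAM network block rescues cells from 5-FOA so hits raise OD615 growth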); conditions: S. cerevisiae dse1pr::URA3 5-FOA growth, OD615, 2 d; at 10 µM; hits give high values; strain carries analog-sensitive mutant Cbk1 kinase
[7] = RAM signaling pathway blockade in yeast – S. cerevisiae, Pdr1DBD-CYC8 efflux-inhibited sensitized strain, primary screen (AID 1298;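 active = RAM network inhibition above 8.4% in each of two replicates, 3 SD over the compound average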;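 also: 0% = DMSO untreated cells without growth and 100% = 10 µM 1-NA-PP1 full growth; higher means more yeast growth rescued from 5-FOA killing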); conditions: S. cerevisiae cbk1-as DSE1-URA3 strain, 5-FOA growth OD615, 2 d; at 50 µM; hits give high values

Cc1cccc(CSc2nnc(-c3ccccn3)n2N)c1
inactive: growth inhibition [1] -6.39% | growth inhibition [2] 14.2% | viability increase [3] -2.01% | viability [4] 103% | viability [5] 94.4% | inhibition [6] 0.655% | RAM network inhibition [7] 0.89%

CCC(C)NS(=O)(=O)c1ccc(NC(=O)c2c(-c3ccccc3)noc2C)cc1 (configuration not stated)
inactive: growth inhibition [1] -6.46% | growth inhibition [2] -11% | viability increase [3] -0.12% | viability [4] 86.3% | viability [5] 71.1% | inhibition [6] 0.48% | RAM network inhibition [7] 5.94%

CCc1nccn1S(=O)(=O)c1ccc2ccccc2c1
inactive: growth inhibition [1] 0.77% | growth inhibition [2] -2.31% | viability increase [3] -1.22% | viability [4] 102% | viability [5] 103% | inhibition [6] 0.7% | RAM network inhibition [7] 3.49%

O=C(Nc1ccc2ccccc2c1)c1cccnc1
inactive: growth inhibition [1] -3.92% | growth inhibition [2] 2.79% | viability increase [3] -3.85% | viability [4] 93.2% | viability [5] 81.5% | inhibition [6] 1.27% | RAM network inhibition [7] 4.91%

CCNCCNC(=O)c1c(O)c2cccc3c2n(c1=O)CCC3
inactive: growth inhibition [1] -22.8% | growth inhibition [2] -19% | viability increase [3] -3.02% | viability [4] 82.6% | viability [5] 93.7% | inhibition [6] 0.7% | RAM network inhibition [7] 0.57%

CCOC(=O)C1=C(C)OC(N)=C(C#N)C1c1c(C)nn(-c2ccccc2)c1Cl (configuration not stated)
inactive: growth inhibition [1] -11.9% | growth inhibition [2] -20% | viability increase [3] -3.98% | viability [4] 102% | viability [5] 98.1% | inhibition [6] 3.71% | RAM network inhibition [7] 7.39%

COC(=O)C1=C(O)CSC1=Nc1cccc(C(F)(F)F)c1
inactive: growth inhibition [1] -1.75% | growth inhibition [2] 8.3% | viability increase [3] -0.93% | viability [4] 101% | viability [5] 96.3% | inhibition [6] 0.625% | RAM network inhibition [7] 3.1%

O=C(CCCC(=O)Nc1cccnc1)Nc1cccnc1
inactive: growth inhibition [1] -6.39% | growth inhibition [2] 3.58% | viability increase [3] -0.66% | viability [4] 103% | viability [5] 99.2% | inhibition [6] 0.385% | RAM network inhibition [7] 6.65%

Cc1ccc(OCC(=O)n2nc(C)cc2C)c(Br)c1
inactive: growth inhibition [1] -17.8% | growth inhibition [2] -0.465% | viability increase [3] -2.35% | viability [4] 93.9% | viability [5] 94.3% | inhibition [6] 0.89% | RAM network inhibition [7] 0.1%

Cc1cc(C)c(S(=O)(=O)Nc2ccc(O)cc2)c(C)c1
inactive: growth inhibition [1] -9% | growth inhibition [2] 3.16% | viability increase [3] -1.56% | viability [4] 91.6% | viability [5] 89.2% | inhibition [6] 1.2% | RAM network inhibition [7] 2.25%

COc1ccc(Br)cc1/C=N/n1c(C)nnc1C
inactive: growth inhibition [1] -14% | growth inhibition [2] -21% | viability increase [3] -5.21% | viability [4] 66% | viability [5] 67.5% | inhibition [6] 1.7% | RAM network inhibition [7] -0.74%

CCN(CC)C(=O)C1CCN(S(=O)(=O)c2ccc(C3CNC(=O)C3)cc2)CC1 (configuration not stated)
inactive: growth inhibition [1] 3.76% | growth inhibition [2] -0.015% | viability increase [3] 0.02% | viability [4] 99.9% | viability [5] 106% | inhibition [6] 1.81% | RAM network inhibition [7] 2.47%

Cc1cccc(NC(=O)Cn2cnc3sc(C)c(S(=O)(=O)N4CCC(C)CC4)c3c2=O)n1
inactive: growth inhibition [1] -9.9% | growth inhibition [2] -17.3% | viability increase [3] -1.12% | viability [4] 95.2% | viability [5] 99.1% | inhibition [6] 2.16% | RAM network inhibition [7] 9.71%

CCN(CC)Cc1c(O)ccc2c(-c3ccccc3)cc(=O)oc12
inactive: growth inhibition [1] -5.29% | growth inhibition [2] -1.64% | viability increase [3] -1.73% | viability [4] 94.3% | viability [5] 94.7% | inhibition [6] 1.23% | RAM network inhibition [7] 1.08%

O=C(NCc1ccccn1)C1CCN(S(=O)(=O)N2CCCC2)CC1
inactive: growth inhibition [1] -5.04% | growth inhibition [2] -10% | viability increase [3] -0.46% | viability [4] 109% | viability [5] 95.7% | inhibition [6] 0.3% | RAM network inhibition [7] 3.61%

Cc1cc(Nc2ccc(C)c(C)c2)n2nc(C)nc2n1
inactive: growth inhibition [1] 6.21% | growth inhibition [2] 10.1% | viability increase [3] -4.63% | viability [4] 105% | viability [5] 96.9% | inhibition [6] 0.77% | RAM network inhibition [7] 3.69%

O=S(=O)(c1ccc(Br)cc1)N1CCN(c2cc(-c3ccccc3)nc3ncnn23)CC1
inactive: growth inhibition [1] -4.71% | growth inhibition [2] -15.6% | viability increase [3] -5.82% | viability [4] 61.9% | viability [5] 71.9% | inhibition [6] 2.37% | RAM network inhibition [7] 2.33%

COc1ccc(C2CC(c3ccc(Cl)c(Cl)c3)Nc3nc(N)nn32)cc1 (configuration not stated)
inactive: growth inhibition [1] -6.79% | growth inhibition [2] 12.7% | viability increase [3] -2.3% | viability [4] 75.4% | viability [5] 76.4% | inhibition [6] 2.52% | RAM network inhibition [7] 5.52%

OCCN1CCN(c2ncnc3ccc(Br)cc23)CC1
inactive: growth inhibition [1] -15.5% | growth inhibition [2] 4.06% | viability increase [3] -4.77% | viability [4] 99.1% | viability [5] 96.7% | inhibition [6] -0.12% | RAM network inhibition [7] -1.2%

CCOC(=O)Cn1c(CN2CC(C)OC(C)C2)nc2c1c(=O)n(C)c(=O)n2C (configuration not stated)
inactive: growth inhibition [1] 3.12% | growth inhibition [2] 8.5% | viability increase [3] 0.25% | viability [4] 95.2% | viability [5] 95% | inhibition [6] -0.31% | RAM network inhibition [7] -1.12%

O=C(C1CCCN(S(=O)(=O)c2cccc3cccnc23)C1)N1CCN(c2ccc(F)cc2)CC1 (configuration not stated)
inactive: growth inhibition [1] 2.49% | growth inhibition [2] 2.17% | viability increase [3] -0.16% | viability [4] 47.9% | viability [5] 61.8% | inhibition [6] -0.585% | RAM network inhibition [7] 2.25%

O=C(CCn1c(=O)sc2ccccc21)NCc1ccccc1
inactive: growth inhibition [1] 4.34% | growth inhibition [2] -2.52% | viability increase [3] -0.79% | viability [4] 107% | viability [5] 105% | inhibition [6] 2% | RAM network inhibition [7] 2.7%

COc1ccc(N(CC(=O)NCc2cccs2)S(=O)(=O)c2cccnc2)cc1
inactive: growth inhibition [1] 5.41% | growth inhibition [2] 4.48% | viability increase [3] -0.05% | viability [4] 107% | viability [5] 106% | inhibition [6] 0.045% | RAM network inhibition [7] 7.1%

CCCc1cc(C(=O)NCc2cccs2)no1
inactive: growth inhibition [1] -11.4% | growth inhibition [2] 21.3% | viability increase [3] -3.29% | viability [4] 101% | viability [5] 94.1% | inhibition [6] 1.34% | RAM network inhibition [7] 0.74%

Cc1noc(C(=O)NCc2cccnc2)c1Cl
inactive: growth inhibition [1] -7.93% | growth inhibition [2] -8.18% | viability increase [3] 1.31% | viability [4] 110% | viability [5] 101% | inhibition [6] 0.865% | RAM network inhibition [7] 5.93%

CC1=C(C(=O)OCC2CCCO2)C(c2ccncc2)C2=C(CCCC2=O)N1 (configuration not stated)
inactive: growth inhibition [1] -16.7% | growth inhibition [2] -8.36% | viability increase [3] -1.77% | viability [4] 98.9% | viability [5] 98.1% | inhibition [6] 2.9% | RAM network inhibition [7] 1.82%

CCOC(=O)C1CCCCN1Cc1cc(Cl)ccc1O (configuration not stated)
inactive: growth inhibition [1] -3.16% | growth inhibition [2] -13.2% | viability increase [3] 0.31% | viability [4] 87% | viability [5] 81% | inhibition [6] 0.74% | RAM network inhibition [7] 3.98%

O=C(Cc1ccccc1)NCCn1ccc2ccccc21
inactive: growth inhibition [1] -10.7% | growth inhibition [2] -13.2% | viability increase [3] -1.79% | viability [4] 94.6% | viability [5] 88.8% | inhibition [6] 0.01% | RAM network inhibition [7] 3.55%

O=C(O)c1cc2nc(C3CC3)cc(C(F)(F)F)n2n1
inactive: growth inhibition [1] -2.34% | growth inhibition [2] -2.47% | viability increase [3] 0.62% | viability [4] 102% | viability [5] 90.1% | inhibition [6] 1.67% | RAM network inhibition [7] -2.13%

CCc1nnc(NC(=O)c2ccc(S(=O)(=O)N(CCOC)CCOC)cc2)s1
inactive: growth inhibition [1] -9.86% | growth inhibition [2] -3% | viability increase [3] 3.39% | viability [4] 115% | viability [5] 107% | inhibition [6] 0.77% | RAM network inhibition [7] 1.29%

CCN(CC)CCCNC(=O)C1c2ccccc2C(=O)N(C)C1c1ccc(OC)cc1 (configuration not stated)
inactive: growth inhibition [1] -23% | growth inhibition [2] -20.7% | viability increase [3] 0.37% | viability [4] 96.5% | viability [5] 97.3% | inhibition [6] 3.1% | RAM network inhibition [7] 2.54%

CCOC(=O)N1CCC(NC(=O)c2ccc(NC(=O)C3CCCO3)cc2)CC1 (configuration not stated)
inactive: growth inhibition [1] -10.8% | growth inhibition [2] -9.25% | viability increase [3] 0.49% | viability [4] 97.8% | viability [5] 105% | inhibition [6] 1.09% | RAM network inhibition [7] -0.36%

O=C(O)c1cc(-c2ccc(Cl)cc2)n[nH]1
inactive: growth inhibition [1] -6.99% | growth inhibition [2] 0.335% | viability increase [3] -0.39% | viability [4] 100% | viability [5] 96% | inhibition [6] 0.27% | RAM network inhibition [7] 0.61%

COc1cccc(C2CC(=O)N3CN(c4cccc(Cl)c4C)CSC3=C2C#N)c1OC (configuration not stated)
inactive: growth inhibition [1] 5.33% | growth inhibition [2] 19.4% | viability increase [3] -4.11% | viability [4] 73.2% | viability [5] 63.9% | inhibition [6] 3.38% | RAM network inhibition [7] 7.39%

CCOc1ccc(C(F)(F)F)cc1NC(C)=O
inactive: growth inhibition [1] -6.15% | growth inhibition [2] -9.57% | viability increase [3] -3.24% | viability [4] 90.4% | viability [5] 90.3% | inhibition [6] 0.62% | RAM network inhibition [7] 3.29%

CN(C)S(=O)(=O)c1ccc(C(=O)Nc2ccc(OCC(=O)N3CCOCC3)cc2)cc1
inactive: growth inhibition [1] 0.98% | growth inhibition [2] -1.1% | viability increase [3] -1.5% | viability [4] 97.7% | viability [5] 97.9% | inhibition [6] 2.33% | RAM network inhibition [7] 0.86%
